# What was measured:
# Format in all cases: functional
# BT-549 = test: Growth inhibition of human BT549 cells at 10 uM incubated for 48 hrs by sulforhodamine B assay relative to control; conditions: BT-549, 48 h, read-out: GI
# Procedure, shortened: (§1)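 Single-dose screen at 10 μM final: cells in RPMI 1640, 5% FBS, 2 mM L-glutamine, plated 5,000–40,000/well, preincubated 24 h at 37°C, 5% CO2; drug 48 h; adherent cells fixed with 10% TCA, suspension cells with 16% TCA; SRB stain, absorbance 515 nm; percentage growth versus untreated control, with time-zero plates.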
# MCF7 = test: Growth inhibition of human MCF7 cells at 10 uM incubated for 48 hrs by sulforhodamine B assay relative to control; conditions: MCF7, 48 h, read-out: GI; procedure, shortened: as §1
# MDA-MB-231 = test: Growth inhibition of human MDA-MB-231 cells at 10 uM incubated for 48 hrs by sulforhodamine B assay relative to control; conditions: MDA-MB-231, 48 h, read-out: GI; procedure, shortened: as §1
# A498 = test: Growth inhibition of human A498 cells at 10 uM incubated for 48 hrs by sulforhodamine B assay relative to control; conditions: A498, 48 h, read-out: GI; procedure, shortened: as §1
# Hs-578T = test: Growth inhibition of human Hs 578T cells at 10 uM incubated for 48 hrs by sulforhodamine B assay relative to control; conditions: read-out: GI; procedure, shortened: as §1
# U-251 = test: Growth inhibition of human U251 cells at 10 uM incubated for 48 hrs by sulforhodamine B assay relative to control; conditions: U-251, 48 h, read-out: GI
# Procedure, shortened: (§2)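 NCI single-dose screen: cells grown in RPMI 1640 with 5% FBS and 2 mM L-glutamine, plated at 5,000–40,000 cells/well and preincubated 24 h at 37 °C, 5% CO2. Compounds taken from DMSO stock and tested at final 10 µM for 48 h. Cells fixed with TCA, stained with 0.4% SRB, absorbance read at 515 nm. Percentage growth calculated against untreated controls; controls held DMSO at the same dilution.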
# UACC-257 = test: Growth inhibition of human UACC257 cells at 10 uM incubated for 48 hrs by sulforhodamine B assay relative to control; conditions: UACC-257, 48 h, read-out: GI; procedure, shortened: as §2
# UACC-62 = test: Growth inhibition of human UACC62 cells at 10 uM incubated for 48 hrs by sulforhodamine B assay relative to control; conditions: UACC-62, 48 h, read-out: GI; procedure, shortened: as §2
# MDA-MB-435 = test: Growth inhibition of human MDA-MB-435 cells at 10 uM incubated for 48 hrs by sulforhodamine B assay relative to control; conditions: MDA-MB-435, 48 h, read-out: GI; procedure, shortened: as §1
# IGROV-1 = test: Growth inhibition of human IGROV1 cells at 10 uM incubated for 48 hrs by sulforhodamine B assay relative to control; conditions: IGROV-1, 48 h, read-out: GI; procedure, shortened: as §1
# CCRF-CEM = test: Growth inhibition of human CCRF-CEM cells at 10 uM incubated for 48 hrs by sulforhodamine B assay relative to control; conditions: read-out: GI; procedure, shortened: as §1
# HOP-62 = test: Growth inhibition of human HOP62 cells at 10 uM incubated for 48 hrs by sulforhodamine B assay relative to control; conditions: HOP-62, 48 h, read-out: GI; procedure, shortened: as §1
# HCT-116 = test: Growth inhibition of human HCT116 cells at 10 uM incubated for 48 hrs by sulforhodamine B assay relative to control; conditions: HCT-116, 48 h, read-out: GI; procedure, shortened: as §1
# MDA-MB-468 = test: Growth inhibition of human MDA-MB-468 cells at 10 uM incubated for 48 hrs by sulforhodamine B assay relative to control; conditions: MDA-MB-468, 48 h, read-out: GI; procedure, shortened: as §1
# SW-620 = test: Growth inhibition of human SW620 cells at 10 uM incubated for 48 hrs by sulforhodamine B assay relative to control; conditions: SW-620, 48 h, read-out: GI; procedure, shortened: as §2
# SNB-19 = test: Growth inhibition of human SNB19 cells at 10 uM incubated for 48 hrs by sulforhodamine B assay relative to control; conditions: SNB-19, 48 h, read-out: GI; procedure, shortened: as §2
# A549 = test: Growth inhibition of human A549/ATCC cells at 10 uM incubated for 48 hrs by sulforhodamine B assay relative to control; conditions: A549, 48 h, read-out: GI; procedure, shortened: as §1
# NCI-H226 = test: Growth inhibition of human NCI-H226 cells at 10 uM incubated for 48 hrs by sulforhodamine B assay relative to control; conditions: NCI-H226, 48 h, read-out: GI; procedure, shortened: as §1
# SK-MEL-2 = test: Growth inhibition of human SK-MEL-2 cells at 10 uM incubated for 48 hrs by sulforhodamine B assay relative to control; conditions: SK-MEL-2, 48 h, read-out: GI; procedure, shortened: as §2
# HT-29 = test: Growth inhibition of human HT-29 cells at 10 uM incubated for 48 hrs by sulforhodamine B assay relative to control; conditions: HT-29, 48 h, read-out: GI; procedure, shortened: as §1
# Malme-3M = test: Growth inhibition of human MALME-3M cells at 10 uM incubated for 48 hrs by sulforhodamine B assay relative to control; conditions: read-out: GI; procedure, shortened: as §1
# T47D = test: Growth inhibition of human T47D cells at 10 uM incubated for 48 hrs by sulforhodamine B assay relative to control; conditions: read-out: GI; procedure, shortened: as §2
# COLO 205 = test: Growth inhibition of human COLO205 cells at 10 uM incubated for 48 hrs by sulforhodamine B assay relative to control; conditions: COLO 205, 48 h, read-out: GI; procedure, shortened: as §1
# SN12C = test: Growth inhibition of human SN12C cells at 10 uM incubated for 48 hrs by sulforhodamine B assay relative to control; conditions: read-out: GI; procedure, shortened: as §2
# SR = test: Growth inhibition of human SR cells at 10 uM incubated for 48 hrs by sulforhodamine B assay relative to control; conditions: read-out: GI; procedure, shortened: as §2
# OVCAR-8 = test: Growth inhibition of human OVCAR8 cells at 10 uM incubated for 48 hrs by sulforhodamine B assay relative to control; conditions: OVCAR-8, 48 h, read-out: GI; procedure, shortened: as §1
# SF-295 = test: Growth inhibition of human SF295 cells at 10 uM incubated for 48 hrs by sulforhodamine B assay relative to control; conditions: SF-295, 48 h, read-out: GI; procedure, shortened: as §2
# SK-MEL-28 = test: Growth inhibition of human SK-MEL-28 cells at 10 uM incubated for 48 hrs by sulforhodamine B assay relative to control; conditions: SK-MEL-28, 48 h, read-out: GI; procedure, shortened: as §2
# PC-3 = test: Growth inhibition of human PC3 cells at 10 uM incubated for 48 hrs by sulforhodamine B assay relative to control; conditions: PC-3, 48 h, read-out: GI; procedure, shortened: as §1
# 786-0 = test: Growth inhibition of human 786-0 cells at 10 uM incubated for 48 hrs by sulforhodamine B assay relative to control; conditions: 786-0, 48 h, read-out: GI; procedure, shortened: as §1
smiles,measurement,setting,value
CCOC(=O)C1=C(C)NC(SCc2nnc(-c3ccc(C)cc3)o2)=NC1c1ccc(F)cc1 (stereo not given),inhibition of growth at 10 µM,BT-549,12.8%
same,inhibition of growth at 10 µM,MCF7,14%
same,inhibition of growth at 10 µM,MDA-MB-231,14.7%
same,inhibition of growth at 10 µM,A498,< 10%
same,inhibition of growth at 10 µM,Hs-578T,< 10%
same,inhibition of growth at 10 µM,U-251,15.1%
same,inhibition of growth at 10 µM,UACC-257,< 10%
same,inhibition of growth at 10 µM,UACC-62,17.1%
same,inhibition of growth at 10 µM,MDA-MB-435,< 10%
same,inhibition of growth at 10 µM,IGROV-1,13.9%
same,inhibition of growth at 10 µM,CCRF-CEM,14.1%
same,inhibition of growth at 10 µM,HOP-62,< 10%
same,inhibition of growth at 10 µM,HCT-116,18.6%
same,inhibition of growth at 10 µM,MDA-MB-468,18.1%
same,inhibition of growth at 10 µM,SW-620,< 10%
same,inhibition of growth at 10 µM,SNB-19,10.1%
same,inhibition of growth at 10 µM,A549,17.3%
same,inhibition of growth at 10 µM,NCI-H226,10.1%
same,inhibition of growth at 10 µM,SK-MEL-2,< 10%
same,inhibition of growth at 10 µM,HT-29,12.4%
same,inhibition of growth at 10 µM,Malme-3M,< 10%
same,inhibition of growth at 10 µM,T47D,32.6%
same,inhibition of growth at 10 µM,COLO 205,< 10%
same,inhibition of growth at 10 µM,SN12C,19.9%
same,inhibition of growth at 10 µM,SR,26.5%
same,inhibition of growth at 10 µM,OVCAR-8,17.8%
same,inhibition of growth at 10 µM,SF-295,12.1%
same,inhibition of growth at 10 µM,SK-MEL-28,< 10%
same,inhibition of growth at 10 µM,PC-3,26.8%
same,inhibition of growth at 10 µM,786-0,20.2%
